Test results as given in publication PMC8176898 (Journal of the American Chemical Society, 2021).
Blank lines part the entries; values can stand above or below the molecule they belong to. Ends that are not written are not given here.

B6: TAMRA-APP_(C-term) probe, (TAMRA)-NNG-QNGYENPTYKFFEQMQN (peptide)
peptide: {TAMRA}-NNGQNGYENPTYKFFEQMQN

What was measured:
[1] = test system: Aβ42 levels, primary cortical neurons (APPswe/PS1ΔE9); assay: Aβ42 ELISA of conditioned medium of APPswe/PS1ΔE9 neurons; type: cell-based, mouse; conditions: 24 h incubation
primary neurons = assay: Neuronal cell viability; conditions: colorimetric readout of metabolic activity
[2] = test system: primary cortical neurons (APPswe/PS1ΔE9); assay: LDH release; conditions: after 24 h of treatment, TAT-14 10 μM; same conditioned medium as ELISA
[3] = In vitro human plasma stability; type: in vitro ADME
Outline: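 Test peptides incubated in human plasma at 37 °C for up to 24 h. At various time points, peptide was extracted and quantified by UPLC. A buffer-only control was run alongside. Mean ± SEM, n = 3.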

[4] = In vitro hepatic clearance, mouse liver microsomes; type: in vitro ADME
[5] = biological target: T1, human Mint2-PTB-ARM (Mint2-PARM), PARMHis6, residues 364-570 (human, UniProt Q99767 364-570); assay: fluorescence polarisation
T1 sequence (looked up): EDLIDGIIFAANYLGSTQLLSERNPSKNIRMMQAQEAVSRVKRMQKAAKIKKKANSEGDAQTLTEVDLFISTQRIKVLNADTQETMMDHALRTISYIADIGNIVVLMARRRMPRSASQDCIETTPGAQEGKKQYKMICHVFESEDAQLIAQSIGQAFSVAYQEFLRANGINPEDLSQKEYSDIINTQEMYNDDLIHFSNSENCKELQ

[6] = biological target: B6; assay: fluorescence polarisation
Mint2-PARM D462A = biological target: T2, Mint2-PARM D462A (human, UniProt Q99767 364-570, D462A); assay: fluorescence polarisation
T2 sequence (looked up): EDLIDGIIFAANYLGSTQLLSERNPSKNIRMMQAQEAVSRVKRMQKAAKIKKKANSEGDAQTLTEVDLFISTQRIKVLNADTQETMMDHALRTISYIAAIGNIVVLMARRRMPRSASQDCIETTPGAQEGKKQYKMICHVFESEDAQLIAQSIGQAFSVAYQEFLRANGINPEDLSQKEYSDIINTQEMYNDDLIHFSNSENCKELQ

Molecule: cyclo(DLATEPAK(Dap)-14 (bicyclic or more) [MiniAp4-14]
reduction of Aβ42 levels relative to vehicle control ([1]; 10 μM, vehicle 0.25% DMSO): did not affect Aβ42 production
adverse effect on cell viability over the concentration curve (in words) (primary neurons): no toxicity

Molecule: C[C@H](NC(=O)Cc1cc(F)cc(F)c1)C(=O)NC(C(=O)OC(C)(C)C)c1ccccc1 (stereo partly drawn) [DAPT, N-[N-(3,5-difluorophenacetyl)-l-alanyl]-s-phenyl-glycine tert-butyl ester, reference compound]
reduction of Aβ42 levels (positive control) ([1]; concentration not given): 47%
LDH release relative to vehicle control (in words) [2]: low LDH levels

Molecule: NGYENPTYKFFE [APPWT peptide (NGYENPTYKFFE; residues 755-766)]
Ki [5]: 4 ± 0.2 µM

Molecule: NGYENPTYKFAE (peptide, UniProt P05067 755-766, looked up) [APPWT peptide F765A]
fold decrease in affinity relative to the APPWT peptide [5]: 18 fold

Molecule: NGYENPTYKWFE (peptide, UniProt P05067 755-766, looked up) [APPWT peptide F764W]
binding result [5]: binds

Molecule: NGYENPTWKFFE (peptide, UniProt P05067 755-766, looked up) [APPWT peptide Y762W]
binding result [5]: binds

Molecule: NGAENPTYKFFE (peptide, UniProt P05067 755-766, looked up) [APPWT peptide Y757A]
fold decrease in affinity relative to the APPWT peptide [5]: 76 fold

Molecule: NGYENPTYKFWE (peptide, UniProt P05067 755-766, looked up) [APPWT peptide F765W]
binding result [5]: binds

B2: semisynthetic Mint2-pPARMSS D462δ (domain or fragment, human, UniProt Q99767 364-570, looked up)
chain: EDLIDGIIFAANYLGSTQLLSERNPSKNIRMMQAQEAVSRVKRMQKAAKIKKKANSEGDAQTLTEVDLFISTQRIKVLNADTQETMMDHALKTISYIADIGNIVVLMARRRMPRSASQDAIETTPGAQEGKKQYKMIAHVFESEDAQLIAQSIGQAFSVAYQEFLRANGINPEDLSQKEYSDIINTQEMYNDDLIHFSNSENAKELQ
modifications: backbone amide-to-ester at D462 (α-hydroxy acid, D462δ)
fold reduction in affinity relative to wild type [6]: 25 fold

B4: human Mint2-PARM Y459A/F520A (hMint2^Y459A/F520A) (domain or fragment, UniProt Q99767 364-570, looked up)
chain: EDLIDGIIFAANYLGSTQLLSERNPSKNIRMMQAQEAVSRVKRMQKAAKIKKKANSEGDAQTLTEVDLFISTQRIKVLNADTQETMMDHALRTISAIADIGNIVVLMARRRMPRSASQDCIETTPGAQEGKKQYKMICHVFESEDAQLIAQSIGQAASVAYQEFLRANGINPEDLSQKEYSDIINTQEMYNDDLIHFSNSENCKELQ
fold decrease in affinity relative to wild-type Mint2-PARM [6]: 72 fold

Molecule: B6
binding result [5]: binds
binding result (Mint2-PARM D462A): binds

B7: Mint2-PARM L454A (domain or fragment, human, UniProt Q99767 364-570, looked up)
chain: EDLIDGIIFAANYLGSTQLLSERNPSKNIRMMQAQEAVSRVKRMQKAAKIKKKANSEGDAQTLTEVDLFISTQRIKVLNADTQETMMDHAARTISYIADIGNIVVLMARRRMPRSASQDCIETTPGAQEGKKQYKMICHVFESEDAQLIAQSIGQAFSVAYQEFLRANGINPEDLSQKEYSDIINTQEMYNDDLIHFSNSENCKELQ
fold reduction in affinity relative to Mint2-PARM^WT [6]: > 10 fold

Further lines, results first:

half-life (T1/2) in human plasma ([3]; 37 °C, up to 24 h, UPLC read-out, n = 3): < 30 min
half-life ([3]; human): 26 min
microsomal CLint [4]: 15.4 ± 2.5 µL/min/mg
Molecule: NGYENPTYKFFE [APPWT peptide]

Ki [5]: ≥ 500 µM
Molecule: NGYEQPTYKFFE (peptide, UniProt P05067 755-766, looked up) [APPWT peptide N759Q]

fold decrease in affinity relative to the APPWT peptide [5]: 14 fold
Molecule: NGYENPTYKAFE (peptide, UniProt P05067 755-766, looked up) [APPWT peptide F764A]

fold reduction in affinity relative to Mint2-PARM^WT [6]: 45 fold
B1: Mint2-PARM F520A (domain or fragment, human, UniProt Q99767 364-570, looked up)
chain: EDLIDGIIFAANYLGSTQLLSERNPSKNIRMMQAQEAVSRVKRMQKAAKIKKKANSEGDAQTLTEVDLFISTQRIKVLNADTQETMMDHALRTISYIADIGNIVVLMARRRMPRSASQDCIETTPGAQEGKKQYKMICHVFESEDAQLIAQSIGQAASVAYQEFLRANGINPEDLSQKEYSDIINTQEMYNDDLIHFSNSENCKELQ

fold reduction in affinity relative to wild type [6]: 14 fold
B3: semisynthetic Mint2-pPARMSS S458σ (domain or fragment, human, UniProt Q99767 364-570, looked up)
chain: EDLIDGIIFAANYLGSTQLLSERNPSKNIRMMQAQEAVSRVKRMQKAAKIKKKANSEGDAQTLTEVDLFISTQRIKVLNADTQETMMDHALKTISYIADIGNIVVLMARRRMPRSASQDAIETTPGAQEGKKQYKMIAHVFESEDAQLIAQSIGQAFSVAYQEFLRANGINPEDLSQKEYSDIINTQEMYNDDLIHFSNSENAKELQ
modifications: backbone amide-to-ester at S458 (α-hydroxy acid, S458σ)

fold reduction in affinity relative to Mint2-PARM^WT [6]: > 10 fold
B5: Mint2-PARM Y459A (domain or fragment, human, UniProt Q99767 364-570, looked up)
chain: EDLIDGIIFAANYLGSTQLLSERNPSKNIRMMQAQEAVSRVKRMQKAAKIKKKANSEGDAQTLTEVDLFISTQRIKVLNADTQETMMDHALRTISAIADIGNIVVLMARRRMPRSASQDCIETTPGAQEGKKQYKMICHVFESEDAQLIAQSIGQAFSVAYQEFLRANGINPEDLSQKEYSDIINTQEMYNDDLIHFSNSENCKELQ
